Source: PubChem BioAssay
HKDC1 inh: HKDC1 hexokinase inhibitors, primary screen, biochemical, fluorescence, uHTS; recombinant HKDC1, G6PDH/diaphorase resazurin coupled fluorescence; AID 493160, 2011; 340,000 compounds, 0.16% hits; inhibition, % at 20 µM; Q2TB90;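 active = inhibition above about 35% when tested at 20 µM, limit read from the data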;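 note: plate controls were DMSO wells with enzyme for no effect and DMSO wells lacking enzyme for full effect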
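test system = in-house recombinant HK5 (HKDC1) enzyme | amount = HKDC1 at 5 µg/mL | control set = DMSO-enzyme wells negative, buffer-substituted wells positive | compound = one dose of 20 µM, 1% DMSO | schedule = reaction time 90 min, room temperature, protected from light | technique = resorufin fluorescence at 613 nm | reagent = glucose with 1 mM ATP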
TDP2 absorb: human TDP2 enzyme inhibitors, primary screen, biochemical, epi absorbance, recombinant enzyme | Tyrosyl-DNA phosphodiesterase 2 (Homo sapiens), O95551 | T5PNP hydrolysis, p-nitrophenol absorbance 415 nm | inhibition, % at 12.8 µM | 370,000 compounds, 0.34% hits | AID 720702, 2013;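 active = inhibition above the mean of all tested compounds plus 3 SD, set per campaign, cut at about 25% in these data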;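 note: 0% = DMSO with enzyme and 100% = buffer with substrate but no TDP2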
Target sequence (O95551 whole entry, looked up): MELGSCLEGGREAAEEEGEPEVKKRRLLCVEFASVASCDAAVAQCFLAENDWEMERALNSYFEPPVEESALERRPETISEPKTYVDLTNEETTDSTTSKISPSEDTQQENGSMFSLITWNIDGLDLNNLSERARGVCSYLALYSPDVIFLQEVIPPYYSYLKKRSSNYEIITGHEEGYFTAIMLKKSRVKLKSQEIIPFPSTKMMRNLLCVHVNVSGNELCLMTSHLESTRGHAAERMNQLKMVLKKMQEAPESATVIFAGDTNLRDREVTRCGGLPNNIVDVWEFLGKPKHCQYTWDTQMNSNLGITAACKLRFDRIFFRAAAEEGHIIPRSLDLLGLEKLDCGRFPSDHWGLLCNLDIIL
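Read-out basis: percent inhibition. System: recombinant human TDP2. Buffer or medium: Mg2+-containing Tris-HCl buffer, pH 7.5. Repeats: single replicate. Timing: reaction 2 h, 37 °C. Benchmarks: high control without enzyme, low control DMSO plus TDP2. Probe or stimulus: 5 mM T5PNP. Doses: 12.8 µM only. Measured by: epi absorbance of p-nitrophenol freed from T5PNP by hydrolysis.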
Fh CTSL1 inh: Fasciola hepatica cathepsin L1 inhibitors, primary screen, counter-screen for PFM18AAP inhibitor project, biochemical, QFRET, fluorogenic peptide substrate; recombinant F. hepatica cathepsin L1, Z-Leu-Arg-MCA fluorescence; inhibition, % at 5.96 µM; 300,000 compounds, 0.49% hits;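 active = inhibition above the mean of all tested compounds plus 3 SD, set per screening campaign, cut at about 17% in these data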;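 note: 0% = plate median of test compound wells and 100% = 1 µM Z-Phe-Ala-diazomethylketone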
UCH37 DUB inh: inhibitors of human UCH37 deubiquitinase, primary screen, biochemical, Ub-AMC cleavage, fluorescence; purified proteasome/UCH37; AID 588478, 2011; Ubiquitin carboxyl-terminal hydrolase isozyme L5 (Homo sapiens), Q9Y5K5; inhibition, % (concentration not given with the values); 330,000 compounds, 0.33% hits;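 active = mean inhibition over replicate wells above about 20%, limit read from the data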;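 note: 0% = compound-free wells with enzyme and 100% = wells lacking proteasome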
Target sequence (Q9Y5K5 whole entry, looked up): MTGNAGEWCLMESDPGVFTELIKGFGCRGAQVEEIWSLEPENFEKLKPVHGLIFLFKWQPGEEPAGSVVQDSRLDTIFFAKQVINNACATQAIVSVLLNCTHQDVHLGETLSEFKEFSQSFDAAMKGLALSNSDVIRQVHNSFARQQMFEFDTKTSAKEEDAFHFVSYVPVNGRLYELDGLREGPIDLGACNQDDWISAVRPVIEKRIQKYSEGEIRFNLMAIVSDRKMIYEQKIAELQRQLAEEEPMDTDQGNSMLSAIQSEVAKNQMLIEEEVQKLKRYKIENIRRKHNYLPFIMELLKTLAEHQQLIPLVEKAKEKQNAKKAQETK
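Test system – human UCH37 enzyme supplied as purified proteasome complex · Incubation – 30 min preincubation with enzyme, 25 min cleavage at room temperature · Detection – AMC fluorescence from Ub-AMC cleavage, excitation 355 nm, emission 460 nm · Benchmarks – no-proteasome wells (full inhibition) and compound-free wells (no inhibition)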
PAD4 inh: human PAD4 inhibitors, primary screen, biochemical, fluorescence polarization, 1536-well format. Protein-arginine deiminase type-4 (Homo sapiens), Q9UM07. recombinant PAD4, RCA probe fluorescence polarization. inhibition, % at 6.36 µM. 330,000 compounds, 0.41% hits;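 active = percent inhibition above a cutoff equal to the mean of all tested compounds plus 3 SD, cut at about 15% in these data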;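 note: 0% = PAD4 with RCA probe and DMSO and 100% = probe without PAD4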
GSTO1 counter: inhibitors of recombinant GSTO1, primary screen, counter-screen for RBBP9 inhibitor project, biochemical, fluorescence polarization | Glutathione S-transferase omega-1 (Homo sapiens), P78417 | inhibition, % at 5.96 µM | activity-based probe fluorescence polarization | AID 1974, 2009 | 300,000 compounds, 1.1% hits;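 active = inhibition above the campaign mean inhibition plus 3 SD, cut at about 35% in these data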;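 note: 0% = GSTO1-1 with DMSO and 100% = wells lacking GSTO1-1 enzyme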
UCH37 reconfirm: retest of human UCH37 deubiquitinase inhibitors, confirmation, biochemical, Ub-AMC cleavage rate, fluorescence; shares compounds with UCH37 DUB inh; Proteasome-bound UCH37; inhibition, % at 20 µM; 480 compounds, 27% hits; AID 624100, 2012;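 active = average inhibition over replicates above about 50%, so the earlier screening hit is confirmed, limit read from the data; inactive = the rest, counted as false positives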;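 note: based on cleavage rate fitted by regression over a 30 min kinetic read; 0% = proteasome plus Ub-AMC and 100% = Ub-AMC without proteasome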
Numbers without * were called inactive. This is a sample that favours compounds with a hit; in the whole collection about 1.6% have one here.

Results for Oc1ccc(Cl)cc1C1=Nc2ccccc2N=C(c2ccco2)C1 ?
HKDC1 inh: 3; TDP2 absorb: -2; Fh CTSL1 inh: 6; UCH37 DUB inh: 5; PAD4 inh: -1; GSTO1 counter: 15

Results for Cn1cccc1/C=C1\SC(=S)N(CC(=O)O)C1=O ?
HKDC1 inh: -4; TDP2 absorb: -1; Fh CTSL1 inh: 7; UCH37 DUB inh: 25*; PAD4 inh: 2; GSTO1 counter: -2; UCH37 reconfirm: 30

How did COC(=O)CCC(=O)OC1(C)C(=O)C=C2C=C(C3CC3)N(CCN3CCOCC3)C=C2C1=O (centres undefined) do in these assays?
HKDC1 inh: 16; TDP2 absorb: 17; Fh CTSL1 inh: 4; UCH37 DUB inh: 5; PAD4 inh: -2; GSTO1 counter: 29

How did COC/C=C/C1=CC2=CC(=O)C(C)(OC(=O)c3cnc4ccccc4n3)C(=O)C2=CN1Cc1ccccc1 (centres undefined) do in these assays?
HKDC1 inh: 26; TDP2 absorb: 5; Fh CTSL1 inh: -1; UCH37 DUB inh: 4; PAD4 inh: 5; GSTO1 counter: 16

What do the screens show for `O=C(NNc1cc(N2CCOCC2)nc(N2CCOCC2)n1)c1ccc(Cl)c(Cl)c1`?
HKDC1 inh: -6; TDP2 absorb: -13; Fh CTSL1 inh: -2; UCH37 DUB inh: 3; PAD4 inh: -1; GSTO1 counter: 1

Results for Cc1ccc(C(=O)C2=C(O)C(=O)N(CCCN3CCOCC3)C23C(=O)N(C)c2ccccc23)o1 (centres undefined) ?
HKDC1 inh: -6; TDP2 absorb: -7; Fh CTSL1 inh: 8; UCH37 DUB inh: 6; PAD4 inh: -6; GSTO1 counter: 0

What do the screens show for `CN(C)CCCN(C(=O)c1ccc([N+](=O)[O-])s1)c1nc2cc3c(cc2s1)OCCO3`?
HKDC1 inh: 1; TDP2 absorb: 6; Fh CTSL1 inh: 6; UCH37 DUB inh: 56*; PAD4 inh: 2; GSTO1 counter: 10; UCH37 reconfirm: 4

Results for COc1ccc(NC(=O)c2cncc(Br)c2)c(S(=O)(=O)N2CCOCC2)c1 ?
HKDC1 inh: -9; TDP2 absorb: -6; Fh CTSL1 inh: 2; UCH37 DUB inh: 35*; PAD4 inh: 0; GSTO1 counter: -1; UCH37 reconfirm: 6

Results for O=C(O)CN1C(=O)/C(=C\c2cccc(OCc3ccc(Cl)cc3)c2)SC1=S ?
HKDC1 inh: 24; TDP2 absorb: 5; Fh CTSL1 inh: 3; UCH37 DUB inh: 28*; PAD4 inh: 1; GSTO1 counter: 9; UCH37 reconfirm: 82*

How did CC1=NN(C(=O)CSCc2ccccc2)C(O)(c2ccccc2)C1 (centres undefined) do in these assays?
HKDC1 inh: -7; TDP2 absorb: 1; Fh CTSL1 inh: -7; UCH37 DUB inh: 32*; PAD4 inh: 0; GSTO1 counter: 7; UCH37 reconfirm: 16

Results for COc1cccc(NC(=S)NN=C2CCCCc3ccccc32)c1 ?
UCH37 DUB inh: -2

How did Cc1cccc(NN=Cc2ccncc2)c1 do in these assays?
UCH37 DUB inh: 12

How did COc1cc(C=NNC(=O)CSc2ccccn2)ccc1O do in these assays?
UCH37 DUB inh: 8

What do the screens show for `O=C(O)CC/C(=C\c1ccc(N2CCOCC2)c([N+](=O)[O-])c1)c1nc2ccccc2s1`?
HKDC1 inh: 4; TDP2 absorb: 7; UCH37 DUB inh: 26*; UCH37 reconfirm: 20

Results for COc1cc(/C=C2/C(=O)N(c3ccc(Br)cc3)N=C2C)cc([N+](=O)[O-])c1O ?
Fh CTSL1 inh: -4; PAD4 inh: -7; GSTO1 counter: 4

How did CN1CCC[C@@H]1CCNC(=O)c1cccc2c1C(=O)c1ccc(N3CCCC3)cc1S2(=O)=O do in these assays?
HKDC1 inh: -5; TDP2 absorb: -5; UCH37 DUB inh: 52*; PAD4 inh: -10; UCH37 reconfirm: 13

How did Cc1[nH][nH]c(=O)c1C(c1ccc(-c2ccc(Cl)c(Cl)c2)o1)c1c(C)[nH][nH]c1=O do in these assays?
HKDC1 inh: 15; TDP2 absorb: 64*; Fh CTSL1 inh: 4; UCH37 DUB inh: 42*; PAD4 inh: 1; GSTO1 counter: 35*; UCH37 reconfirm: 27

What do the screens show for `CN(C(=O)Cn1nc(C(=O)O)c2ccccc2c1=O)c1ccccc1`?
HKDC1 inh: -1; TDP2 absorb: -6; Fh CTSL1 inh: -2; UCH37 DUB inh: 1; PAD4 inh: -2; GSTO1 counter: 11

What do the screens show for `CC(=NNC(=O)c1cccc(NN=C(C)c2cc(O)ccc2O)c1)c1cc(O)ccc1O`?
UCH37 DUB inh: 35*; UCH37 reconfirm: -34

Results for COC/C=C/C1=CC2=CC(=O)C(C)(OC(=O)c3cnc4ccccc4n3)C(=O)C2=CN1CCCCO (centres undefined) ?
HKDC1 inh: 17; TDP2 absorb: 18; Fh CTSL1 inh: 1; UCH37 DUB inh: 6; PAD4 inh: -2; GSTO1 counter: 31

What do the screens show for `Nc1nonc1-n1nnc(C(=O)NN=Cc2ccc(OCc3ccccc3)cc2)c1COc1ccc(F)cc1`?
UCH37 DUB inh: -12

Results for Cc1ccoc1C(=O)NCCCNC(=O)c1occc1C ?
HKDC1 inh: 11; TDP2 absorb: 23; Fh CTSL1 inh: 8; UCH37 DUB inh: 48*; PAD4 inh: -14; GSTO1 counter: 35*; UCH37 reconfirm: 6

Results for COc1ccccc1C=NNC(=O)c1ccc(CN2C(=O)c3cccc4cccc2c34)cc1 ?
UCH37 DUB inh: -163

Results for COCCCNC(=S)NNC(=O)c1ccc2c(c1)OCO2 ?
HKDC1 inh: 3; TDP2 absorb: -5; Fh CTSL1 inh: 1; UCH37 DUB inh: 37*; PAD4 inh: -4; GSTO1 counter: 4; UCH37 reconfirm: 22

What do the screens show for `CCN1/C(=C\C=C(C(C)=O)C(C)=O)Sc2ccccc21`?
HKDC1 inh: 0; TDP2 absorb: -9; Fh CTSL1 inh: 11; UCH37 DUB inh: 39*; PAD4 inh: -3; GSTO1 counter: 1; UCH37 reconfirm: 39

Results for Cn1c(=O)c2ccccc2n(CC(=O)NCCC2=CCCCC2)c1=O ?
HKDC1 inh: 5; TDP2 absorb: 6; Fh CTSL1 inh: 5; UCH37 DUB inh: 32*; PAD4 inh: -1; GSTO1 counter: -3; UCH37 reconfirm: 47
